Experimental findings from ChEMBL document CHEMBL1137591, “Identification of a potent and stable antiproliferative agent by the prodrug formation of a thiolate histone deacetylase inhibitor” (Bioorg Med Chem Lett, 2007) are described below.

One data set concerns NCI-H460. Nature of the data set: Inhibition of NCI-H460 cell proliferation (mean). It counts as functional, cell-based. The settings on record: Homo sapiens. The essentials: (§1)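 Cells were seeded at 1500 per well and held 24 h at 37 °C. They were then exposed for 48 h to a range of compound concentrations in RPMI-1640 with 10% FBS at 37 °C and 5% CO2. Staining used 0.5 mg/mL methylene blue for 30 min at room temperature. Dye was dissolved in 3% aqueous HCl and absorbance read at 660 nm. EC50 values are means of at least two experiments.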

The subject of a further data set is MDA-MB-231. Put plainly: Inhibition of MDA-MB-231 cell proliferation (mean of two experiments). It counts as functional, cell-based, Homo sapiens. Put shortly:
as §1

In a further data set the test system is DLD-1. Nature of the data set: Inhibition of DLD-1 cell proliferation (mean). The class given is functional, cell-based. As to conditions: Homo sapiens. The essentials:
as §1

The next data set deals with T47D. Nature of the data set: Inhibition of T-47D cell proliferation (mean of two experiments). The settings on record: Homo sapiens. It counts as functional, cell-based. Put shortly:
as §1

Another data set has as its system Malme-3M. Nature of the data set: Inhibition of MALME-3M cell proliferation (mean). As to conditions: Homo sapiens. The class given is functional, cell-based. The essentials:
as §1

The next data set concerns A498. Put plainly: Inhibition of A498 cell proliferation (mean). The class given is functional, cell-based. As to conditions: Homo sapiens. The essentials: as §1
A further data set has as its system HCT-116. Nature of the data set: Inhibition of HCT116 cell proliferation (mean). The class given is functional, cell-based. As to conditions: Homo sapiens. The essentials:
as §1

Another data set has as its system PC-3. Nature of the data set: Inhibition of PC-3 cell proliferation (mean). The settings on record: Homo sapiens. It counts as functional, cell-based. Put shortly: as §1
A short description of data set [1]: Stability (mean % remaining) in human plasma after incubation at 37 °C for 0h. The class given is ADME. As to conditions: read-out: %R. The essentials: (§2)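 Compounds were incubated in human plasma with sampling at 0, 2, 4, 8 and 24 h. The percentage of intact compound remaining was measured at each point. Values are means of at least three experiments.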

A short description of data set [2]: Stability (mean % remaining) in human plasma after incubation at 37 °C for 4h. The class given is ADME, cell-free. The settings on record: read-out: %R. Put shortly:
as §2

Data set [3] is described as follows: Stability (mean % remaining) in human plasma after incubation at 37 °C for 8h. As to conditions: read-out: %R. The class given is ADME, cell-free. Put shortly:
as §2

Data set [4] in a line: Stability (mean % remaining) in human plasma after incubation at 37 °C for 2h. It counts as ADME, cell-free. As to conditions: read-out: %R. The essentials: as §2
Data set [5] can be described thus: Stability (mean % remaining) in human plasma after incubation at 37 °C for 24h. It counts as ADME, cell-free. As to conditions: read-out: %R. Put shortly:
as §2

For a further data set, the target named is Histone deacetylase 1 (Homo sapiens, UniProt Q13547). Nature of the data set: Inhibition of HDAC1.
Chain of Histone deacetylase 1 (Q13547 whole entry): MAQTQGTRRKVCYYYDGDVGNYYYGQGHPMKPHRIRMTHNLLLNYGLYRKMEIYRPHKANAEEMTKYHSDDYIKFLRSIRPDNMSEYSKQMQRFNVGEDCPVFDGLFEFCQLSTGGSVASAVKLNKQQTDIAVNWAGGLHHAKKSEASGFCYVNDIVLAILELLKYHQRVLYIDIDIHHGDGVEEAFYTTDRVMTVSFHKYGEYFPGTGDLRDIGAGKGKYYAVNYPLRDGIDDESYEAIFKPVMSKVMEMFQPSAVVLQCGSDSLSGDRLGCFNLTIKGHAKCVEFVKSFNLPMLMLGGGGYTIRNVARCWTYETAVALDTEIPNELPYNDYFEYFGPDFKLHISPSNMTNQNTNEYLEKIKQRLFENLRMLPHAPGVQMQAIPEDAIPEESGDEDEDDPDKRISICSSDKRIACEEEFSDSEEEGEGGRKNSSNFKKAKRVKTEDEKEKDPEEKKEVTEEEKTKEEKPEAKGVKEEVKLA

One may read the EC50 as the concentration at which the effect is half-maximal. Read a low EC50 as a more potent agent. With `COC(C(=O)SCCCCCCC(=O)Nc1nc(-c2ccccc2)cs1)c1ccccc1` (stereo unspecified), the EC50 is 11 µM with NCI-H460 and over 20 µM in the data set on MDA-MB-231 (Homo sapiens, MDA-MB-231).
`CC(C(=O)SCCCCCCC(=O)Nc1nc(-c2ccccc2)cs1)c1ccccc1` (stereo unspecified): the EC50 in the data set with NCI-H460 is 3.2 µM; with DLD-1, 86 µM; in the data set on T47D, over 100 µM; in the data set on Malme-3M, 33 µM; in the data set with A498, 26 µM; with HCT-116, 23 µM. The concentration giving a half-maximal response (EC50) in the data set with PC-3 is 37 µM; in the data set on MDA-MB-231 (Homo sapiens, MDA-MB-231) it was over 20 µM; in the data set with MDA-MB-231 (mda-mb-231), 27 µM.
For `C[C@@H](Cc1ccccc1)C(=O)SCCCCCCC(=O)Nc1nc(-c2ccccc2)cs1`, the concentration giving a half-maximal response (EC50) in the data set with NCI-H460 was determined as 3 µM; in the data set on HCT-116, 0.62 µM; in the data set with PC-3 it was 4.4 µM; in the data set on MDA-MB-231 (Homo sapiens, MDA-MB-231) it was 4 µM.
The corresponding values for `C[C@H](Cc1ccccc1)C(=O)SCCCCCCC(=O)Nc1nc(-c2ccccc2)cs1` are 3.2 µM, 0.75 µM, 9.9 µM and 3.1 µM.
As for `CC(C)C(=O)SCCCCCCC(=O)Nc1nc(-c2ccccc2)cs1`, the EC50 in the data set with NCI-H460 is 2.1 µM; in the data set with DLD-1 it was 2.3 µM; with T47D, 8.3 µM; in the data set on Malme-3M, 4.3 µM; with A498, 6.8 µM; in the data set on HCT-116, 1.3 µM. The 50% effective concentration (EC50) in the data set on PC-3 was found to be 9.5 µM; in the data set on MDA-MB-231 (Homo sapiens, MDA-MB-231), 4.4 µM. The remaining at 0 h in [1] is 100%. Besides, the remaining at 4 h in data set [2] is 71%. The remaining at 8 h in data set [3] turned out to be 63%. Moreover, the remaining at 2 h in data set [4] turned out to be 86%. The remaining at 24 h in data set [5] amounted to 49%.
As a reminder, the IC50 is the concentration that inhibits the measured activity by half. Low values mean inhibition by little substance, high ones a need for much substance. On to `CC(Cc1ccccc1)C(=O)SCCCCCCC(=O)Nc1nc(-c2ccccc2)cs1` (stereo unspecified), for which the concentration for a half-maximal effect (EC50) in the data set with NCI-H460 came out at 1.5 µM; in the data set on DLD-1 it was 1.8 µM; in the data set with T47D, 4.3 µM; in the data set with Malme-3M it was 3 µM; with A498 it was 2.6 µM; in the data set on HCT-116, 1.2 µM. The EC50 came out at 3.2 µM in the data set on PC-3 and 1.9 µM with MDA-MB-231 (Homo sapiens, MDA-MB-231). In [1], the remaining at 0 h is 100%. Moreover, the remaining at 4 h in data set [2] was found to be 99%. This compound also came in with an IC50 on Histone deacetylase 1 of over 100 µM. For the same compound, the remaining at 8 h in data set [3] is 99%. For the same compound, the remaining at 2 h in data set [4] came out at 100%. Besides, in [5], the remaining at 24 h is 100%.
As for `O=C(CCCCCCS)Nc1nc(-c2ccccc2)cs1`, the concentration for a half-maximal effect (EC50) in the data set with NCI-H460 was 7.6 µM; in the data set on MDA-MB-231 (Homo sapiens, MDA-MB-231) it was over 20 µM. The midpoint of inhibition on Histone deacetylase 1, the IC50, lay at 0.048 µM.
For `O=C(CCCCCCSC(=O)C(Cc1ccccc1)Cc1ccccc1)Nc1nc(-c2ccccc2)cs1`, the EC50 with NCI-H460 was over 20 µM; in the data set with MDA-MB-231 (Homo sapiens, MDA-MB-231), over 20 µM.
